Measurements published in ChEMBL document CHEMBL5532695, “4-Trifluoromethyl bithiazoles as broad-spectrum antimicrobial agents for virus-related bacterial infections or co-infections” (RSC Med Chem, 2024).

Tested on: Zika virus
Settings: vero e6; call rule not given here

Row | Compound | IC50
1 | O=C(O)c1cc(Nc2nc(-c3sc(NC(=O)c4ccccc4)nc3C(F)(F)F)cs2)cc(C(F)(F)F)c1 | Not Active

Tested on: Enterococcus faecium
Test: Antibacterial activity against Vancomycin resistant Enterococcus faecium SI-1831 assessed as reduction in microbial growth measured after 18 hrs by CLSI based broth microdilution method
Format: functional
Settings: not given
Procedure, shortened: (§1)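 Gram-positive clinical isolates; compounds dissolved in DMSO (50 mg mL−1 stock) and diluted in medium; MIC by CLSI broth microdilution in Mueller–Hinton medium, inoculum 5 × 10^4 CFU per well, read after 18 h at 35 ± 2 °C; triplicate.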

Row | Compound | MIC [µg/mL]
2 | O=C(O)c1cc(Nc2nc(-c3sc(NC(=O)c4ccccc4)nc3C(F)(F)F)cs2)cc(C(F)(F)F)c1 | > 64

Tested on: Staphylococcus epidermidis
Test: Antibacterial activity against linezolid-resistant Staphylococcus epidermidis SI-1266 assessed as reduction in microbial growth measured after 18 hrs by CLSI based broth microdilution method
Format: functional
Settings: not given
Procedure, shortened: as §1

Row | Compound | MIC [µg/mL]
3 | O=C(O)c1cc(Nc2nc(-c3sc(NC(=O)c4ccccc4)nc3C(F)(F)F)cs2)cc(C(F)(F)F)c1 | 32

Tested on: Staphylococcus haemolyticus
Test: Antibacterial activity against oxacillin-resistant Staphylococcus haemolyticus SI-6/2011 assessed as reduction in microbial growth measured after 18 hrs by CLSI based broth microdilution method
Format: functional
Settings: not given
Procedure, shortened: as §1

Row | Compound | MIC [µg/mL]
4 | O=C(O)c1cc(Nc2nc(-c3sc(NC(=O)c4ccccc4)nc3C(F)(F)F)cs2)cc(C(F)(F)F)c1 | 32

Tested on: Enterococcus faecium
Test: Antibacterial activity against Vancomycin/teicoplanin resistant Enterococcus faecium SI-759 assessed as reduction in microbial growth measured after 18 hrs by CLSI based broth microdilution method
Format: functional
Settings: not given
Procedure, shortened: as §1

Row | Compound | MIC [µg/mL]
5 | O=C(O)c1cc(Nc2nc(-c3sc(NC(=O)c4ccccc4)nc3C(F)(F)F)cs2)cc(C(F)(F)F)c1 | 64

Tested on: Bacillus subtilis
Test: Antibacterial activity against Bacillus subtilis ATCC 6633 assessed as reduction in microbial growth measured after 18 hrs by CLSI based broth microdilution method
Format: functional
Settings: not given
Procedure, shortened: (§2)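 MIC by CLSI broth microdilution in Mueller–Hinton medium, triplicate. Inoculum 5 × 10^4 CFU per well. Compounds taken up in DMSO (50 mg mL−1 stock) and diluted in medium. Read after 18 h at 35 ± 2 °C.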

Row | Compound | MIC [µg/mL]
6 | O=C(O)c1cc(Nc2nc(-c3sc(NC(=O)c4ccccc4)nc3C(F)(F)F)cs2)cc(C(F)(F)F)c1 | 4

Tested on: Enterococcus faecalis
Test: Bactericidal activity against Enterococcus faecalis ATCC 29212 assessed as reduction in microbial growth measured after 18 hrs by CLSI based broth microdilution method
Format: functional
Settings: not given
Procedure, shortened: (§3)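 MBC by CLSI broth microdilution in Mueller–Hinton medium, triplicate. Inoculum 5 × 10^4 CFU per well. Read after 18 h at 35 ± 2 °C.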

Row | Compound | MBC [µg/mL]
7 | O=C(O)c1cc(Nc2nc(-c3sc(NC(=O)c4ccccc4)nc3C(F)(F)F)cs2)cc(C(F)(F)F)c1 | > 32

Tested on: Enterococcus faecalis
Test: Antibacterial activity against Enterococcus faecalis ATCC 29212 assessed as reduction in microbial growth measured after 18 hrs by CLSI based broth microdilution method
Format: functional
Settings: not given
Procedure, shortened: as §2

Row | Compound | MIC [µg/mL]
8 | O=C(O)c1cc(Nc2nc(-c3sc(NC(=O)c4ccccc4)nc3C(F)(F)F)cs2)cc(C(F)(F)F)c1 | 2

Tested on: Enterococcus faecium
Test: Bactericidal activity against Vancomycin resistant Enterococcus faecium SI-3856B assessed as reduction in microbial growth measured after 18 hrs by CLSI based broth microdilution method
Format: functional
Settings: not given

Row | Compound | MBC [µg/mL]
9 | O=C(O)c1cc(Nc2nc(-c3sc(NC(=O)c4ccccc4)nc3C(F)(F)F)cs2)cc(C(F)(F)F)c1 | > 64

Tested on: Escherichia coli
Test: Synergistic antibacterial activity against Escherichia coli CCUGT incubated for 18 to 24 hrs in presence of colistin by broth microdilution method
Format: functional
Settings: time 18-24 hrs

Row | Compound | MAC [µg/mL]
10 | O=C(O)c1cc(Nc2nc(-c3sc(NC(=O)c4ccccc4)nc3C(F)(F)F)cs2)cc(C(F)(F)F)c1 | >64

Tested on: Staphylococcus haemolyticus
Test: Bactericidal activity against oxacillin-resistant Staphylococcus haemolyticus SI-6/2011 assessed as reduction in microbial growth measured after 18 hrs by CLSI based broth microdilution method
Format: functional
Settings: not given

Row | Compound | MBC [µg/mL]
11 | O=C(O)c1cc(Nc2nc(-c3sc(NC(=O)c4ccccc4)nc3C(F)(F)F)cs2)cc(C(F)(F)F)c1 | > 64

Tested on: not listed separately
Test: Cytotoxicity against african green monkey Vero E6 cells assessed as reduction in cell viability by MTT assay
Format: toxicity, cell-based
Settings: chlorocebus sabaeus, Vero E6 cells (Vero C1008)
Procedure, shortened: (§4)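 MTT viability on HeLa or VeroE6 cells, run in parallel with the antiviral assays. CC50 from variable-slope sigmoidal dose–response regression.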

Row | Compound | CC50 [µM]
12 | O=C(O)c1cc(Nc2nc(-c3sc(NC(=O)c4ccccc4)nc3C(F)(F)F)cs2)cc(C(F)(F)F)c1 | > 50

Tested on: Enterococcus faecium
Test: Bactericidal activity against Vancomycin/teicoplanin resistant Enterococcus faecium SI-759 assessed as reduction in microbial growth measured after 18 hrs by CLSI based broth microdilution method
Format: functional
Settings: not given

Row | Compound | MBC [µg/mL]
13 | O=C(O)c1cc(Nc2nc(-c3sc(NC(=O)c4ccccc4)nc3C(F)(F)F)cs2)cc(C(F)(F)F)c1 | > 64

Tested on: Enterococcus faecium
Test: Antibacterial activity against Vancomycin resistant Enterococcus faecium SI-3856B assessed as reduction in microbial growth measured after 18 hrs by CLSI based broth microdilution method
Format: functional
Settings: not given
Procedure, shortened: as §1

Row | Compound | MIC [µg/mL]
14 | O=C(O)c1cc(Nc2nc(-c3sc(NC(=O)c4ccccc4)nc3C(F)(F)F)cs2)cc(C(F)(F)F)c1 | > 64

Tested on: Bacillus subtilis
Test: Bactericidal activity against Bacillus subtilis ATCC 6633 assessed as reduction in microbial growth measured after 18 hrs by CLSI based broth microdilution method
Format: functional
Settings: not given
Procedure, shortened: as §3

Row | Compound | MBC [µg/mL]
15 | O=C(O)c1cc(Nc2nc(-c3sc(NC(=O)c4ccccc4)nc3C(F)(F)F)cs2)cc(C(F)(F)F)c1 | 32

Tested on: Klebsiella pneumoniae
Test: Synergistic antibacterial activity against Klebsiella pneumoniae ATCC 13833 incubated for 18 to 24 hrs in presence of colistin by broth microdilution method
Format: functional
Settings: time 18-24 hrs

Row | Compound | MAC [µg/mL]
16 | O=C(O)c1cc(Nc2nc(-c3sc(NC(=O)c4ccccc4)nc3C(F)(F)F)cs2)cc(C(F)(F)F)c1 | >64

Tested on: Streptococcus pyogenes
Test: Bactericidal activity against Streptococcus pyogenes ATCC 12344 assessed as reduction in microbial growth measured after 18 hrs by CLSI based broth microdilution method
Format: functional
Settings: not given
Procedure, shortened: as §3

Row | Compound | MBC [µg/mL]
17 | O=C(O)c1cc(Nc2nc(-c3sc(NC(=O)c4ccccc4)nc3C(F)(F)F)cs2)cc(C(F)(F)F)c1 | > 32

Tested on: not listed separately
Test: Cytotoxicity against human HeLa cells assessed as reduction in cell viability by MTT assay
Format: toxicity, cell-based
Settings: not given
Procedure, shortened: as §4

Row | Compound | CC50 [µM]
18 | O=C(O)c1cc(Nc2nc(-c3sc(NC(=O)c4ccccc4)nc3C(F)(F)F)cs2)cc(C(F)(F)F)c1 | > 50

Tested on: Streptococcus pyogenes
Test: Antibacterial activity against Streptococcus pyogenes ATCC 12344 assessed as reduction in microbial growth measured after 18 hrs by CLSI based broth microdilution method
Format: functional
Settings: not given
Procedure, shortened: as §2

Row | Compound | MIC [µg/mL]
19 | O=C(O)c1cc(Nc2nc(-c3sc(NC(=O)c4ccccc4)nc3C(F)(F)F)cs2)cc(C(F)(F)F)c1 | 2

Tested on: Acinetobacter baumannii
Test: Synergistic antibacterial activity against Acinetobacter baumannii ATCC 17978 incubated for 18 to 24 hrs in presence of colistin by broth microdilution method
Format: functional
Settings: time 18-24 hrs

Row | Compound | MAC [µg/mL]
20 | O=C(O)c1cc(Nc2nc(-c3sc(NC(=O)c4ccccc4)nc3C(F)(F)F)cs2)cc(C(F)(F)F)c1 | >64

Tested on: Staphylococcus aureus
Test: Bactericidal activity against methicillin-resistant Staphylococcus aureus ATCC 43300 assessed as reduction in microbial growth measured after 18 hrs by CLSI based broth microdilution method
Format: functional
Settings: not given

Row | Compound | MBC [µg/mL]
21 | O=C(O)c1cc(Nc2nc(-c3sc(NC(=O)c4ccccc4)nc3C(F)(F)F)cs2)cc(C(F)(F)F)c1 | > 64

Tested on: Enterococcus faecium
Test: Bactericidal activity against Vancomycin resistant Enterococcus faecium SI-1831 assessed as reduction in microbial growth measured after 18 hrs by CLSI based broth microdilution method
Format: functional
Settings: not given

Row | Compound | MBC [µg/mL]
22 | O=C(O)c1cc(Nc2nc(-c3sc(NC(=O)c4ccccc4)nc3C(F)(F)F)cs2)cc(C(F)(F)F)c1 | > 64

Tested on: Staphylococcus epidermidis
Test: Bactericidal activity against linezolid-resistant Staphylococcus epidermidis SI-1266 assessed as reduction in microbial growth measured after 18 hrs by CLSI based broth microdilution method
Format: functional
Settings: not given

Row | Compound | MBC [µg/mL]
23 | O=C(O)c1cc(Nc2nc(-c3sc(NC(=O)c4ccccc4)nc3C(F)(F)F)cs2)cc(C(F)(F)F)c1 | > 64

Tested on: Staphylococcus warneri
Test: Bactericidal activity against oxacillin-resistant Staphylococcus warneri SI-5/2011 assessed as reduction in microbial growth measured after 18 hrs by CLSI based broth microdilution method
Format: functional
Settings: not given

Row | Compound | MBC [µg/mL]
24 | O=C(O)c1cc(Nc2nc(-c3sc(NC(=O)c4ccccc4)nc3C(F)(F)F)cs2)cc(C(F)(F)F)c1 | > 64

Tested on: rhinovirus A16
Settings: hela

Row | Compound | IC50
25 | O=C(O)c1cc(Nc2nc(-c3sc(NC(=O)c4ccccc4)nc3C(F)(F)F)cs2)cc(C(F)(F)F)c1 | Not Active

Tested on: Staphylococcus warneri
Test: Antibacterial activity against oxacillin-resistant Staphylococcus warneri SI-5/2011 assessed as reduction in microbial growth measured after 18 hrs by CLSI based broth microdilution method
Format: functional
Settings: not given
Procedure, shortened: as §1

Row | Compound | MIC [µg/mL]
26 | O=C(O)c1cc(Nc2nc(-c3sc(NC(=O)c4ccccc4)nc3C(F)(F)F)cs2)cc(C(F)(F)F)c1 | > 64

Tested on: Staphylococcus aureus
Test: Antibacterial activity against Staphylococcus aureus ATCC 25923 assessed as reduction in microbial growth measured after 18 hrs by CLSI based broth microdilution method
Format: functional
Settings: not given
Procedure, shortened: as §2

Row | Compound | MIC [µg/mL]
27 | O=C(O)c1cc(Nc2nc(-c3sc(NC(=O)c4ccccc4)nc3C(F)(F)F)cs2)cc(C(F)(F)F)c1 | > 32

Tested on: Pseudomonas aeruginosa
Test: Synergistic antibacterial activity against Pseudomonas aeruginosa ATCC 27853 incubated for 18 to 24 hrs in presence of colistin by broth microdilution method
Format: functional
Settings: time 18-24 hrs

Row | Compound | MAC [µg/mL]
28 | O=C(O)c1cc(Nc2nc(-c3sc(NC(=O)c4ccccc4)nc3C(F)(F)F)cs2)cc(C(F)(F)F)c1 | >64

Tested on: enterovirus D68
Settings: hela

Row | Compound | IC50
29 | O=C(O)c1cc(Nc2nc(-c3sc(NC(=O)c4ccccc4)nc3C(F)(F)F)cs2)cc(C(F)(F)F)c1 | Not Active

Tested on: Staphylococcus aureus
Test: Antibacterial activity against methicillin-resistant Staphylococcus aureus ATCC 43300 assessed as reduction in microbial growth measured after 18 hrs by CLSI based broth microdilution method
Format: functional
Settings: not given
Procedure, shortened: as §1

Row | Compound | MIC [µg/mL]
30 | O=C(O)c1cc(Nc2nc(-c3sc(NC(=O)c4ccccc4)nc3C(F)(F)F)cs2)cc(C(F)(F)F)c1 | > 64
